Tests used:
[1] = tested on: Rattus norvegicus; experiment: Decrease in serum cholesterol level in hypercholesterolemic Wistar rat at 20 mg/kg, po for 1 week with diet; assay type: functional
Outline: (§1)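 Adult male Wistar rats (100–120 g) were used, six per group. They received 5% cholesterol diet for 1 week, then cholesterol-rich diet plus compound at 20 mg/Kgwt, as a suspension in water, po, during week 2. Controls were saline-fed and cholesterol-only groups. Hepatic and serum cholesterol and triglycerides were measured by enzymatic assays. Values are mean ± SE from duplicate assays, compared with the hypercholesterolemic group.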

[2] = tested on: Hepatocyte; experiment: Cytotoxicity against rat primary hepatocytes after 24 hrs by MTT assay; assay type: cell-based
Outline: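 Hepatocytes were isolated from rat liver and cultured in DMEM with 10% FBS at 37 °C under 5% CO2/[…]. Cells were seeded at 1×10^5 cells/ml and exposed to analog at 1–1000 µM for 24 h. MTT was then added for 4 h, formazan was dissolved in DMSO, and A540 was read. Each dose was run in triplicate, and IC50 was derived from mean OD versus concentration curves.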

[3] = tested on: DNA; experiment: Binding affinity to calf thymus DNA assessed as melting temperature at pH 7.4 by thermal denaturation assay; assay type: nucleic-acid assay; details: Bos taurus
[4] = tested on: DNA; experiment: Binding affinity to calf thymus DNA assessed as change in melting temperature by thermal denaturation assay; assay type: nucleic-acid assay; details: Bos taurus
[5] = Binding affinity to GC(d(GC)7) oligonucleotide assessed as change in melting temperature by thermal denaturation assay
[6] = tested on: Rattus norvegicus; experiment: Decrease in hepatic triglyceride level in hypercholesterolemic Wistar rat at 20 mg/kg, po for 1 week with diet; assay type: functional; outline: as §1
[7] = tested on: Rattus norvegicus; experiment: Decrease in serum triglyceride level in hypercholesterolemic Wistar rat at 20 mg/kg, po for 1 week with diet; assay type: functional; outline: as §1
[8] = Binding affinity to AT(d(AT)10) oligonucleotide assessed as melting temperature at pH 7.4 by thermal denaturation assay
[9] = tested on: Rattus norvegicus; experiment: Decrease in hepatic cholesterol level in hypercholesterolemic Wistar rat at 20 mg/kg, po for 1 week with diet; assay type: functional; outline: as §1
[10] = Binding affinity to AT(d(AT)10) oligonucleotide assessed as change in melting temperature by thermal denaturation assay
[11] = Binding affinity to GC(d(GC)7) oligonucleotide assessed as melting temperature at pH 7.4 by thermal denaturation assay
[12] = Binding affinity to GC(d(GC)7) oligonucleotide assessed as binding constant at DNA melting temperature at 12.5 uM
Outline: (§2)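 Binding constants came from absorbance at 260 nm versus temperature, 25 to 100 °C at 1 °C/min. Conditions were 20 mM sodium phosphate pH 7.4, 100 mM NaCl, 2.5 μM DNA (bp) and a saturating 12.5 μM analog.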

[13] = tested on: DNA; experiment: Binding affinity to calf thymus DNA assessed as binding constant at DNA melting temperature at 12.5 uM; assay type: nucleic-acid assay; details: Bos taurus; outline: as §2

Compound `FC(F)(F)c1ccc(/C=C/CSSC/C=C/c2ccc(C(F)(F)F)cc2)cc1` has an Activity [1] of 42.69 mg/dL, an IC50 [2] of 140 µM and a Tm [3] of 78 °C. For the same compound, the ΔTm [4] was 5 °C, the ΔTm [5] was 4 °C and the Activity [6] was 20.57 mg/dL. The Activity [7] was 35.09 mg/dL, the Tm [8] was 52 °C and the Activity [9] was 2.12 mg/dL. It also gave a ΔTm [10] of 0 °C and a Tm [11] of 91 °C.

For `Fc1ccc(/C=C/CSSC/C=C/c2ccc(F)cc2)cc1`, the Activity [1] was 42.15 mg/dL, the IC50 [2] was 155 µM and the Tm [3] was 79 °C. It also gave a ΔTm [4] of 6 °C, a ΔTm [5] of 5 °C and an Activity [6] of 21.03 mg/dL. The Activity [7] was 35.54 mg/dL, the Tm [8] was 51 °C and the Activity [9] was 2.07 mg/dL. It also gave a ΔTm [10] of -1 °C and a Tm [11] of 92 °C.

For `C=CCS[S+]([O-])CC=C` (configuration not stated) [ALLICIN], the Activity [1] was 42.69 mg/dL, the Activity [6] was 20.34 mg/dL and the Activity [7] was 36.86 mg/dL. It also gave an Activity [9] of 2.15 mg/dL.

`CC[C@H](C)C(=O)O[C@H]1C[C@@H](C)C=C2C=C[C@H](C)[C@H](CC[C@@H]3C[C@@H](O)CC(=O)O3)[C@H]21` [LOVASTATIN] gave an Activity [1] of 36.21 mg/dL, an Activity [6] of 17.35 mg/dL and an Activity [7] of 31.98 mg/dL. It also gave an Activity [9] of 1.6 mg/dL.

For `Clc1ccccc1/C=C/CSSC/C=C/c1ccccc1Cl`, the Activity [1] was 37.29 mg/dL, the IC50 [2] was 425 µM and the K [12] was 6.9 ×10⁶ /M. The Tm [3] was 81 °C, the ΔTm [4] was 8 °C and the ΔTm [5] was 6 °C. For the same compound, the Activity [6] was 19.28 mg/dL, the Activity [7] was 32.87 mg/dL and the Tm [8] was 49 °C. For the same compound, the Activity [9] was 1.87 mg/dL, the ΔTm [10] was -3 °C and the K [13] was 4.03 ×10⁵ /M. For the same compound, the Tm [11] was 93 °C.

For `O=[N+]([O-])c1ccc(/C=C/CSSC/C=C/c2ccc([N+](=O)[O-])cc2)cc1`, the Activity [1] was 38.37 mg/dL, the IC50 [2] was 335 µM and the Tm [3] was 80 °C. For the same compound, the ΔTm [4] was 7 °C, the ΔTm [5] was 7 °C and the Activity [6] was 19.8 mg/dL. For the same compound, the Activity [7] was 33.32 mg/dL, the Tm [8] was 52 °C and the Activity [9] was 1.97 mg/dL. It also gave a ΔTm [10] of 0 °C and a Tm [11] of 94 °C.

`Clc1ccc(/C=C/CSSC/C=C/c2ccc(Cl)cc2Cl)c(Cl)c1` showed an Activity [1] of 42.15 mg/dL, an IC50 [2] of 350 µM and a Tm [3] of 81 °C. For the same compound, the ΔTm [4] was 8 °C, the ΔTm [5] was 6 °C and the Activity [6] was 20.61 mg/dL. The Activity [7] was 34.65 mg/dL, the Tm [8] was 51 °C and the Activity [9] was 2.04 mg/dL. It also gave a ΔTm [10] of -1 °C and a Tm [11] of 93 °C.

In the case of `Brc1ccccc1/C=C/CSSC/C=C/c1ccccc1Br`, the Activity [1] is reported as 41.07 mg/dL, the IC50 [2] is reported as 365 µM and the Tm [3] is reported as 80 °C. For the same compound, the ΔTm [4] was 7 °C, the ΔTm [5] was 5 °C and the Activity [6] was 21.41 mg/dL. It also gave an Activity [7] of 35.54 mg/dL, a Tm [8] of 52 °C and an Activity [9] of 2.07 mg/dL. The ΔTm [10] was 0 °C and the Tm [11] was 92 °C.

`Brc1ccc(/C=C/CSSC/C=C/c2ccc(Br)cc2Br)c(Br)c1` showed an Activity [1] of 41.61 mg/dL, an IC50 [2] of 275 µM and a Tm [3] of 81 °C. The ΔTm [4] was 8 °C, the ΔTm [5] was 6 °C and the Activity [6] was 21.79 mg/dL. It also gave an Activity [7] of 34.65 mg/dL, a Tm [8] of 50 °C and an Activity [9] of 2.12 mg/dL. The ΔTm [10] was -2 °C and the Tm [11] was 93 °C.

From ChEMBL document CHEMBL1155802, “Synthesis, DNA binding, and cytotoxic evaluation of new analogs of diallyldisulfide, an active principle of garlic” (Bioorg Med Chem, 2008)
